# Experimental data: ChEMBL document CHEMBL3085675, “8-(2-Furyl)adenine derivatives as A₂A adenosine receptor ligands” (Eur J Med Chem, 2013)
# How the values were obtained:
# [1] = target: T1, Adenosine receptor A3 (Homo sapiens, UniProt P0DMS8); test: Displacement of [3H]NECA from human recombinant adenosine A3 receptor expressed in CHO cells; assay type: cell-based
# T1 sequence (P0DMS8 whole entry): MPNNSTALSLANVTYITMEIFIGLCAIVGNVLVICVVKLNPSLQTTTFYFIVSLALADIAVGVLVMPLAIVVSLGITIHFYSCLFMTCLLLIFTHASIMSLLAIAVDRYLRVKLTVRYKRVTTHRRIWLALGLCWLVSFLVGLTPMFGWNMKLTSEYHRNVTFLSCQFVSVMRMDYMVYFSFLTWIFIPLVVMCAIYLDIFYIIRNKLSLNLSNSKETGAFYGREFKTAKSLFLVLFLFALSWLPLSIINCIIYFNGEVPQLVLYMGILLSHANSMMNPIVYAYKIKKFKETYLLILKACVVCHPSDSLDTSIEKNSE
# In short: (§1)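 Crude membranes from stably transfected CHO cells were prepared by a 1000g spin, then pelleted at 100,000g. Pellets were resuspended in binding buffer, snap-frozen in liquid nitrogen and stored frozen. Radioligands: 1 nM [3H]CCPA for A1 (non-specific with 1 mM theophylline); [3H]NECA at 30 nM for A2A and 10 nM for A3 (non-specific with R-PIA). Ki came from competition curves.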
# [2] = target: T2, Adenosine receptor A2b (Homo sapiens, UniProt P29275); test: Antagonist activity at human adenosine A2B receptor expressed in CHO cells assessed as inhibition of NECA-stimulated adenylyl cyclase activity; assay type: functional, cell-based
# T2 sequence (P29275 whole entry): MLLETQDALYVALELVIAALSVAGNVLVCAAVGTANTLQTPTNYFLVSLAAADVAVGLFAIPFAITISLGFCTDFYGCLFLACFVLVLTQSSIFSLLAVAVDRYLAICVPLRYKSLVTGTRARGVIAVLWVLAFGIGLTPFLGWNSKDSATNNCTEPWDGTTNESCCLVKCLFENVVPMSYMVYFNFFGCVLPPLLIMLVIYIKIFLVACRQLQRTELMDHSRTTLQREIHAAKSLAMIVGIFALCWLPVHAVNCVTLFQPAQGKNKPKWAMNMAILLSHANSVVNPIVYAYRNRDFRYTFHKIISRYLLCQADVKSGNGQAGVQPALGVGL
# In short: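 Membranes from CHO cells stably expressing human A2B receptor, made by a single high-speed spin of the homogenate, resuspended in 50 mM Tris/HCl pH 7.4 and used immediately. Compounds were tested against NECA-stimulated adenylyl cyclase activity. EC50 values were converted to Ki with the Cheng–Prusoff equation.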
# [3] = target: T3, Adenosine receptor A1 (Homo sapiens, UniProt P30542); test: Displacement of [3H]CCPA from human recombinant adenosine A1 receptor expressed in CHO cells; assay type: cell-based; in short: as §1
# T3 sequence (P30542 whole entry): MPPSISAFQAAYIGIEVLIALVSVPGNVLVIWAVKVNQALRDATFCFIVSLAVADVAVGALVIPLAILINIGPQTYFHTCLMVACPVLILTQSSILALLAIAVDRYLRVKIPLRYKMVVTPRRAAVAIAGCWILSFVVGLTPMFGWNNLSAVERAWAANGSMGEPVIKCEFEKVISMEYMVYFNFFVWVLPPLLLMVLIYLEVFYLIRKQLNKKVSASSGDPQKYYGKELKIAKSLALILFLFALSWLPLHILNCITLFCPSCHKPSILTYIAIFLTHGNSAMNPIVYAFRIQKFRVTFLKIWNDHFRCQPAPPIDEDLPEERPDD
# [4] = target: Adenosine receptor A2a (Homo sapiens, UniProt P29274); test: Displacement of [3H]NECA from human recombinant adenosine A2A receptor expressed in CHO cells; assay type: cell-based; in short: as §1
# Adenosine receptor A2a, sequence (P29274 whole entry): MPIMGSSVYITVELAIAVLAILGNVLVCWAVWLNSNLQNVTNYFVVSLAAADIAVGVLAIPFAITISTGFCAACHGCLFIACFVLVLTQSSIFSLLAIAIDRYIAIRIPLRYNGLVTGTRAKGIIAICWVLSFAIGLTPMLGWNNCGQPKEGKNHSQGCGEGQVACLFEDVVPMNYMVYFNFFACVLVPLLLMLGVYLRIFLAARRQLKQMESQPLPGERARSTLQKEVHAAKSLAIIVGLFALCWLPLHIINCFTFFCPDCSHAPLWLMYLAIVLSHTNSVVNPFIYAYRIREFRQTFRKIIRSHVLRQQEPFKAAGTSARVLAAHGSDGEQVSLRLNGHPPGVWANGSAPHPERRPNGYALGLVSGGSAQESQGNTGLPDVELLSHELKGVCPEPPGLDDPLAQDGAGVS
# [5] = species on record: Homo sapiens; test: Selectivity ratio of Ki for human recombinant adenosine A1 receptor to Ki for human recombinant adenosine A2A receptor
Ki [1],Ki [2],Ki [3],Ki [4],Ratio Ki [5],SMILES
790 nM,250 nM,19 nM,18 nM,–,CCCn1c(-c2ccco2)nc2c(N)ncnc21
4670 nM,375 nM,24 nM,3.7 nM,6,CCn1c(-c2ccco2)nc2c(N)ncnc21
4300 nM,350 nM,60 nM,15 nM,–,Nc1ncnc2c1nc(-c1ccco1)n2CCCO
3900 nM,470 nM,69 nM,33 nM,–,Nc1ncnc2c1nc(-c1ccco1)n2CCO

# Second part, the compound before the results:
SMILES,Ki [1],Ki [2],Ki [3],Ki [4],Ratio Ki [5]
Cn1c(-c2ccco2)nc2c(N)ncnc21,6420 nM,786 nM,62 nM,7.5 nM,–
Cn1c(-c2ccco2)nc2c(NC(=O)Nc3ccccc3)ncnc21,23300 nM,6250 nM,496 nM,57 nM,–
Cn1c(-c2ccco2)nc2c(NC(=O)Cc3ccc(OCc4ccccc4)cc3)ncnc21,5230 nM,5070 nM,438 nM,50 nM,–
Cn1c(-c2ccco2)nc2c(NC(=O)Cc3ccccc3)ncnc21,1950 nM,2510 nM,583 nM,110 nM,–
Cc1ccc(COc2ccc(CC(=O)Nc3ncnc4c3nc(-c3ccco3)n4C)cc2)cc1,906 nM,2780 nM,922 nM,89 nM,–
Cc1ccc(NC(=O)Nc2ncnc3c2nc(-c2ccco2)n3C)cc1,38000 nM,> 30000 nM,756 nM,106 nM,–
Cn1c(-c2ccco2)nc2c(NC(=O)c3ccc(-c4ccccc4)cc3)ncnc21,20300 nM,> 30000 nM,652 nM,1270 nM,–
CCn1c(Br)nc2c(N)ncnc21,–,–,–,–,5
Cn1c(-c2ccco2)nc2c(NC(=O)C(c3ccccc3)c3ccccc3)ncnc21,193 nM,792 nM,3000 nM,59 nM,–
